A short description of experiment [1]: Antioxidant activity assessed as protection against peroxyl radical-induced alkaline phosphatase activity loss by microplate assay. The class given is functional. The essentials:
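Pure compounds were tested in the microplate alkaline phosphatase (ALP) oxidation-protection assay. The reported value is EC50, the antioxidant concentration that protects ALP by 50% from peroxyl radical-induced loss of activity.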

A short description of experiment [2]: DPPH radical scavenging activity assessed as ratio of antioxidant concentration to drug level causing 50% decrease in DPPH level at steady state by microplate assay. In general terms: DPPH is a stable violet radical that fades when it is reduced.

Nine molecules from ChEMBL document CHEMBL1151950, “Antioxidant phenylethanoid glycosides and a neolignan from Jacaranda caucana” (J Nat Prod, 2009) can be followed below.

As for `C[C@@H]1O[C@@H](O[C@@H]2[C@@H](O)[C@H](OCCc3ccc(O)c(O)c3)O[C@H](COC(=O)C[C@]3(O)CC[C@@H](O)CC3)[C@H]2OC(=O)/C=C/c2ccc(O)c(O)c2)[C@H](O)[C@H](O)[C@H]1O`, the EC50 in experiment [1] worked out at 1270 nM. Also, in experiment [2], the Ratio was 0.098.

For `C[C@@H]1O[C@@H](O[C@@H]2[C@@H](O)[C@H](OCCc3ccc(O)c(O)c3)O[C@H](COC(=O)CC3(O)CCC(=O)CC3)[C@H]2OC(=O)/C=C/c2ccc(O)c(O)c2)[C@H](O)[C@H](O)[C@H]1O`, in experiment [1], the EC50 came to 1270 nM. The Ratio in experiment [2] stood at 0.079.

As to `COc1cc([C@H]2Oc3c(OC)cc([C@@H](O)[C@@H](O)CO)cc3[C@@H]2CO)ccc1O[C@@H]1O[C@@H](C)[C@H](O)[C@@H](O)[C@H]1O`, in experiment [1], the EC50 came to 9070 nM. In experiment [2], the Ratio turned out to be 1.84.

`C[C@@H]1O[C@@H](O[C@@H]2[C@@H](O)[C@H](OCCc3ccc(O)c(O)c3)O[C@H](CO)[C@H]2OC(=O)/C=C/c2ccc(O)c(O)c2)[C@H](O)[C@H](O)[C@H]1O` [ACETOSIDE]: in experiment [1], the EC50 is 1040 nM. For the same molecule, the Ratio in experiment [2] was found to be 0.078.

Regarding `C[C@@H]1O[C@@H](O[C@@H]2[C@@H](O)[C@H](OCCc3ccc(O)c(O)c3)O[C@H](COC(=O)/C=C/c3ccc(O)c(O)c3)[C@H]2O)[C@H](O)[C@H](O)[C@H]1O` [ISOACTEOSIDE], in experiment [1], the concentration for a half-maximal effect (EC50) was determined as 1200 nM. The Ratio in experiment [2] came to 0.07.

As to `COc1ccc(CCO[C@@H]2O[C@H](CO)[C@@H](OC(=O)/C=C/c3ccc(O)c(O)c3)[C@H](O[C@@H]3O[C@@H](C)[C@H](O)[C@@H](O)[C@H]3O)[C@H]2O)cc1O` [JIONOSIDE D], the EC50 in experiment [1] came out at 1100 nM. Besides, in experiment [2], the Ratio was 0.17.

`COc1ccc(CCO[C@@H]2O[C@H](CO)[C@@H](OC(=O)/C=C/c3ccc(O)c(OC)c3)[C@H](O[C@@H]3O[C@@H](C)[C@H](O)[C@@H](O)[C@H]3O)[C@H]2O)cc1O` [MARTYNOSIDE A]: the EC50 in experiment [1] is 2420 nM. Moreover, the Ratio in experiment [2] turned out to be 0.38.

In the case of `O=C(O)c1ccc(O)c(O)c1` [PROTOCATECHUIC ACID], in experiment [1], the EC50 was 2560 nM. Moreover, the Ratio in experiment [2] was 0.23.

Take `O=c1c(O)c(-c2ccc(O)c(O)c2)oc2cc(O)cc(O)c12` [QUERCETIN]: the EC50 in experiment [1] was 1000 nM. Moreover, in experiment [2], the Ratio turned out to be 0.09.

For orientation: EC50 means the concentration at which the effect is half-maximal.
